The list is not random: actives were taken first. Their share in the collection is about 4.8%.
697 NFkB inh – inhibitors of the PMA/ionomycin-induced NF-kB reporter in 697 B cells; 330,000 compounds, 0.33% hits; 697 B-cell NF-kB luciferase reporter, 16 h; inhibition, % at 4 µM; AID 435022; in the data active = inhibition above about 35%
HSF-1 act – increases HSF-1 driven luciferase reporter signal. NIH3T3-HGL HSF-1 luciferase reporter, MG132, 8 h; 100% = twice DMSO control signal. activation, % at 9 µM. 300,000 compounds, 1.7% hits. AID 504408;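 active = mean replicate activation of at least 50% with a set share of replicates each reaching 50%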
GPR7 antagonist – antagonists of human GPR7 (neuropeptides B/W receptor 1); inhibition, % at 4.4 µM; P48145; GPR7-expressing cells, fluorescence antagonist assay; 290,000 compounds, 1.1% hits; AID 1861; in the data active = inhibition above about 16%, passing the limit was not always enough;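 also: cells stimulated with the agonist NPW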
Target sequence (P48145 whole entry, looked up): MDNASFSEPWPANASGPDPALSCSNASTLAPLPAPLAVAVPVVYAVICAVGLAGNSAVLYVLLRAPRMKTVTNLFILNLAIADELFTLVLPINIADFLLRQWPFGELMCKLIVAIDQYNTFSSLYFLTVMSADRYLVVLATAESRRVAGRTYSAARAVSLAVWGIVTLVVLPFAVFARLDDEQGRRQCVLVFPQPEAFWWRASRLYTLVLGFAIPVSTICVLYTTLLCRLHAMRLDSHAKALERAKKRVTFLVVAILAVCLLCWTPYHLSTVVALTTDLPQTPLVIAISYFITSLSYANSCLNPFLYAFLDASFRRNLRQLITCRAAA
HSF1 inh – HSF1 inhibition; 300,000 compounds, 0.77% hits; activity change, negative = inhibition, % at 7.5 µM (by protocol); NIH3T3-HGL HSE-luciferase, MG132-induced, luminescence 8 h; hits give low values; AID 2098;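 active = more than half of replicate wells show activity change below -50%, luminescence cut by over half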;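 also: luciferase reports HSF-1 transcriptional activity via heat shock element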
T cruzi inh – blocks replication of Trypanosoma cruzi. inhibition, % (concentration not given with the values). T. cruzi beta-gal in NIH3T3, luminescence, 90 h. AID 1885. 300,000 compounds, 1.4% hits;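 active = mean inhibition across valid replicates above about 55%, limit read from the data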;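 also: signal also drops with host cell toxicity which is not excluded here; higher percent means less beta-gal luminescence so fewer parasites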
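System: mouse NIH/3T3 fibroblasts infected with β-gal-expressing T. cruzi Tulahuen C4 / Input: NIH/3T3 cells, 5,000 per well / Buffer or medium: Low-serum DMEM with 2% FBS / Probe or stimulus: 5000 reporter trypomastigotes per well / Schedule: ≥90 h infection period, 3 h prior cell attachment / Measured by: GalScreen luminescence, 60 min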
Jurkat NFkB inh – inhibitors of the PMA/ionomycin-induced NF-kB reporter in Jurkat cells; PMA/ionomycin-induced NF-kB luciferase reporter, luminescence; inhibition, % at 4 µM; 330,000 compounds, 0.53% hits; AID 435003; in the data active = inhibition above about 50%
GPR7 antag conf – confirmation of human GPR7 antagonists. 2,400 compounds, 52% hits. AID 1952. GPR7-expressing cells, calcium fluorescence antagonist mode. shares compounds with GPR7 antagonist. inhibition, % at 4.4 µM; in the data active = inhibition above about 24%;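 also: stimulated with the GPR7 agonist NPW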
MCHR1 antag – counter-screen for GPR7 antagonists: antagonists of human MCHR1. inhibition, % at 4.4 µM. shares compounds with GPR7 antagonist. MCHR1-expressing cells, fluorescence antagonist assay. 2,400 compounds, 62% hits. AID 2148; in the data active = inhibition above about 22%
Hits are given with their value; . = inactive; ? = inconclusive; / = not tested or not shown.

SMILES	697 NFkB inh	HSF-1 act	GPR7 antagonist	HSF1 inh	T cruzi inh	Jurkat NFkB inh	GPR7 antag conf	MCHR1 antag
Cc1ccc(Nc2nc3c(c(=O)[nH]2)CCCC3)cc1	.	/	.	/	.	.	/	/
O=C(Nc1ccc(F)cc1)N1CCCCCC1	.	.	.	.	.	.	/	/
CCCCn1c(SCC(=O)N2CCCCC2C)nc2cc(S(N)(=O)=O)ccc21 (stereo not drawn)	.	.	36.1	.	.	.	.	.
O=[N+]([O-])c1ccc(N2CCN(Cc3cccc([N+](=O)[O-])c3)CC2)cc1	.	.	37	.	.	.	56	63
CC1CCCC(C)N1C(=O)COC(=O)c1ccc(Br)o1 (stereo not drawn)	.	/	/	/	/	.	/	/
Cc1ccc2c(c1)C(N1CCCC1=O)CC(c1ccco1)N2 (stereo not drawn)	.	.	31.0	.	.	.	.	.
CCn1ccnc1CNC(=O)CC1C(=O)NCCN1Cc1ccc(OC)cc1OC (stereo not drawn)	.	.	.	.	.	.	/	/
Cc1ccccc1/C=C/c1nc2ccccc2c(=O)[nH]1	.	.	.	.	.	.	/	/
COc1ccc(C(=O)NC(=C(Cl)Cl)S(=O)(=O)c2ccc(C)cc2)cc1	/	.	.	.	.	/	/	/
COc1ccc(C2C(C#N)=C(N)N(N(C)C)C3=C2C(=O)CC(C)(C)C3)cc1OC (stereo not drawn)	.	.	.	.	.	.	/	/
COc1ccc(OC2C(=O)N(Cc3ccc(F)cc3)C2c2ccc(OC)c(OC)c2)cc1 (stereo not drawn)	.	.	.	.	.	.	/	/
C=CCOc1ccc(C2C(C(=O)c3ccc(C)o3)=C(O)C(=O)N2Cc2cccnc2)cc1 (stereo not drawn)	.	.	.	.	.	.	/	/
CC(=O)c1cccc(NC(=O)c2ccc3c(c2)CCCC3)c1	.	.	43.0	.	.	.	.	41.4
CN(C)CCNc1nc2sc3c(c2c(=O)n1CCc1ccccc1)CCCCC3	.	.	26	.	58	.	43	57
O=C(OC1CCCCC1=O)c1cccc(S(=O)(=O)N2CCOCC2)c1 (stereo not drawn)	.	.	/	.	.	.	/	/
Cc1nc2ccccc2c(=O)n1-c1ccc(NS(=O)(=O)c2ccc(F)cc2)cc1	.	.	/	.	.	.	/	/
Cc1ccc(CNC(=O)COc2cc(O)c3c(c2)OC(C)(C)CC3=O)cc1	.	.	.	.	.	.	/	/
COC(=O)c1ccc(OCC2c3cc(OC)c(OC)cc3CCN2C(=O)C2CC2)cc1 (stereo not drawn)	.	.	27.5	.	.	.	42.7	28.8
CC(=O)c1cccc(NC(=O)c2ccc(N(Cc3ccc(C)cc3)S(C)(=O)=O)cc2)c1	.	.	36.7	.	.	.	.	49.5
Cc1cccc(N=C2NN=C(c3ccc4c(c3)OCCO4)CS2)c1	.	.	.	?	.	.	/	/
CCC(NC(=O)c1cc(COc2ccc(F)cc2Cl)on1)c1ccncc1 (stereo not drawn)	.	.	30.5	.	.	.	.	46.8
O=C(CSC1=NCCS1)NC(NC(=O)CSC1=NCCS1)c1ccccc1	.	.	28.8	.	.	.	.	.
O=[N+]([O-])c1ccc(N2CCN(Cc3ccccc3)CC2)nc1	.	.	22	.	.	.	27	.
CCc1ccc(NC(=O)CSc2ccc(-c3sc(C)nc3C)nn2)cc1	.	.	31.2	.	.	.	41.4	76.1
CN(Cc1cccs1)C(=O)CCCc1c[nH]c2ccccc12	.	.	32.9	.	.	.	32.9	44.5

Screening data: PubChem BioAssay, several laboratories
